Source: ChEMBL document CHEMBL5032512, “A Photohormone for Light-Dependent Control of PPARα in Live Cells” (J Med Chem, 2021)

How the values were obtained:
Assay type in all cases: cell-based
[1] = target: T1, Peroxisome proliferator-activated receptor delta (Homo sapiens) (UniProt Q03181); test: Agonist activity at Gal4-fused human PPARdelta LBD transfected in HEK293T cells assessed as maximal relative activation incubated for 14 to 16 hrs by dual-Glo luciferase assay relative to L165,041; details: time 14-16 hrs
T1 sequence (whole entry): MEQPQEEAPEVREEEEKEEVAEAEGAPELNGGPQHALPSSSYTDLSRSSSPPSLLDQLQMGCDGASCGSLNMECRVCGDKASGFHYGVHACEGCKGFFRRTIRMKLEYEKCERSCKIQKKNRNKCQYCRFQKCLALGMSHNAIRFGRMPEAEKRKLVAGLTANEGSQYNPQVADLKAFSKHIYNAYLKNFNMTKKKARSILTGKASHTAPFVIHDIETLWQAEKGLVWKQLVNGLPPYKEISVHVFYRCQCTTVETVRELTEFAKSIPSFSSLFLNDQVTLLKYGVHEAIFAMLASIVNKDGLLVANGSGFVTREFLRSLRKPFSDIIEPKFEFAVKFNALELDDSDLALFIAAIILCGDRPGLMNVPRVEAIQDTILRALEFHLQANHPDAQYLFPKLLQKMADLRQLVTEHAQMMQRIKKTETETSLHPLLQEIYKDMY
Summary of the method: (§1)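 HEK293T cells transiently transfected with pFR-Luc, pRL-SV40 and Gal4 fusion of human PPAR hinge region plus LBD. Compound added 5 h later in Opti-MEM with 0.1% DMSO, then left overnight (14−16 h). Dual-Glo firefly/Renilla luciferase read, giving RLU. Fold activation is taken against the DMSO control. Max relative activation is set against 1 μM GW7647 (α) or L165,041 (δ). EC50 from a four-parameter fit. Duplicates, ≥3 independent runs.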

[2] = target: T2, Peroxisome proliferator-activated receptor delta (Homo sapiens, UniProt Q03181); test: Agonist activity at Gal4-fused human PPARdelta LBD transfected in HEK293T cells assessed as transcriptional activation incubated for 14 to 16 hrs by dual-Glo luciferase assay; summary of the method: as §1
T2 sequence (Q03181 whole entry): T1 sequence (whole entry)

[3] = target: T3, Peroxisome proliferator-activated receptor alpha (Homo sapiens) (UniProt Q07869); test: Agonist activity at Gal4-fused human PPARalpha LBD transfected in HEK293T cells assessed as maximal relative activation incubated for 14 to 16 hrs by dual-Glo luciferase assay relative to GW7647; details: time 14-16 hrs; summary of the method: as §1
T3 sequence (whole entry): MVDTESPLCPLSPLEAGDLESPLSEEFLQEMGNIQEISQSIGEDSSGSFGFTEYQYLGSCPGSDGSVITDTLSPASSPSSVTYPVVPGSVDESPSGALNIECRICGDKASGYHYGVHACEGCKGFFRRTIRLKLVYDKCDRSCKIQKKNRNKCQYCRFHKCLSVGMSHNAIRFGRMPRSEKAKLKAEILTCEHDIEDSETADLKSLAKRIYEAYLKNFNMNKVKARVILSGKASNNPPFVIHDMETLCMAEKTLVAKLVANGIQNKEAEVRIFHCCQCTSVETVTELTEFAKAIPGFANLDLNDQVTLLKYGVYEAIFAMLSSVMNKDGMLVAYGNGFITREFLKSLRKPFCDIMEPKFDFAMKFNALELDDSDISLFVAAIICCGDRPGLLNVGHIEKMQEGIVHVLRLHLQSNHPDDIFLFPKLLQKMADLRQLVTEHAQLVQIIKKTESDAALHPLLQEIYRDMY

[4] = target: T4, Peroxisome proliferator-activated receptor gamma (Homo sapiens, UniProt P37231); test: Agonist activity at Gal4-fused human PPARgamma LBD transfected in HEK293T cells assessed as transcriptional activation incubated for 14 to 16 hrs by dual-Glo luciferase assay
T4 sequence (P37231 whole entry): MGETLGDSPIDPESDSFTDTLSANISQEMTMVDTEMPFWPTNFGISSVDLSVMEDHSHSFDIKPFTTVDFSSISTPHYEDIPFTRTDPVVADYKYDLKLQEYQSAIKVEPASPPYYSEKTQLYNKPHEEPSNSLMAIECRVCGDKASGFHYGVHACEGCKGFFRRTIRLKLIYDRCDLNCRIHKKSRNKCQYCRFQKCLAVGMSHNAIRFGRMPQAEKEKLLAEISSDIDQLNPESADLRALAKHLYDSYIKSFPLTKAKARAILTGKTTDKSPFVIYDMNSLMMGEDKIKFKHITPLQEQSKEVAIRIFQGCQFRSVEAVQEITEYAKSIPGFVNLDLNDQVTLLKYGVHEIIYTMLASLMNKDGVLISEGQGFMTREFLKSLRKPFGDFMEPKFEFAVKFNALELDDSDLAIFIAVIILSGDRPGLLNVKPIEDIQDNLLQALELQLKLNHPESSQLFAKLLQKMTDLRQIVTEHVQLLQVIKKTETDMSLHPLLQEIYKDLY

[5] = target: T5, Peroxisome proliferator-activated receptor alpha (Homo sapiens, UniProt Q07869); test: Agonist activity at Gal4-fused human PPARalpha LBD transfected in HEK293T cells assessed as transcriptional activation incubated for 14 to 16 hrs by dual-Glo luciferase assay; summary of the method: as §1
T5 sequence (Q07869 whole entry): T3 sequence (whole entry)

HEK-293T = test: Cytotoxicity against HEK293T cells assessed as reduction in cell viability at >= 6 uM; details: human

max activation [1]: 33%
EC50 [2]: 1420 nM
max activation [3]: 24%
EC50 [4]: > 10000 nM
EC50 [5]: 660 nM
Compound: Cc1ccc(/N=N/c2ccc(OCCc3ccc(OC(C)(C)C(=O)O)cc3)cc2)cc1
Activity (HEK-293T): Non-Toxic
